One assay relates to CCRF-CEM. As to the kind of experiment: Cytotoxicity against human CEM cells after 72 hrs by MTT assay. It counts as functional, cell-based. Summed up:
(§1)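 Log-phase cells seeded at 40000–50000 cells/mL, attached overnight, then exposed to 10^-4–10^-9 M compound for 72 h at 37 °C, 5% CO₂. Viable cells measured by MTT, absorbance 570 nm. Triplicates in at least three independent assays; IC50 by nonlinear regression.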

The test system of a further assay is MDA-MB-435. As to the kind of experiment: Cytotoxicity against human MDA-MB-435 cells after 72 hrs by MTT assay. It counts as functional, cell-based. The settings on record: MDA-MB-435, 72 h. In short, it runs like this: as §1
Assay [1] has as its system LoVo. As to the kind of experiment: Cytotoxicity against human LoVo cells after 72 hrs by MTT assay. It counts as functional, cell-based. Summed up: as §1
In general terms: Tetrazolium dyes change colour on reduction, which living cells bring about.

A further assay is filed under the species Bos taurus. Briefly: Inhibition of bovine brain tubulin polymerization at 10 uM after 60 mins by turbidimetry analysis.
Assay [2] relates to LoVo. Briefly: Cell cycle arrest in human LoVo cells assessed as accumulation at G2/M phase at 5 uM after 24 hrs using propidium iodide staining by flow cytometry (reference value: 13%). Type of assay: functional. Summed up: (§2)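 LOVO cells (10⁶) treated 24 h with compound; pelleted, fixed in citrate buffer, RNase A 20 min, then propidium iodide 20 min. DNA content read by flow cytometry to give percentage of cells per cycle phase, untreated cells as control.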
For orientation: Flow cytometry measures light scatter and fluorescence of single cells or particles in a stream.

The test system of assay [3] is LoVo. As to the kind of experiment: Cell cycle arrest in human LoVo cells assessed as accumulation at G2/M phase at 25 uM after 24 hrs using propidium iodide staining by flow cytometry relative to control. Type of assay: functional. Summed up:
as §2

SMILES strings stand for the structures. Active and inactive are the calls of the source. The rule behind the calls is not given here. Bounds are passed on as bounds.

In the case of `COc1cc(-c2[nH]c(=O)[nH]c2C(=O)Nc2cccc3ccccc23)cc(OC)c1OC`, the figures for the IC50 in the assay with CCRF-CEM, with MDA-MB-435 and in the assay with LoVo [1] were 11.9 µM, 9.32 µM and 3.46 µM, respectively.

Turning to `COc1ccc(NC(=O)c2[nH]c(=O)[nH]c2-c2cc(OC)c(OC)c(OC)c2)cc1N`, the figures for the 50% inhibitory concentration (IC50) with CCRF-CEM, in the assay with MDA-MB-435 and with LoVo [1] were 0.33 µM, 0.62 µM and 3.4 µM, respectively. In the assay filed under Bos taurus, the inhibition entry is “Active”. The Activity in the assay on LoVo [2] was found to be 28%; in the assay on LoVo [3], 74%.

Take `COc1ccc(NC(=O)c2[nH]c(=O)[nH]c2-c2cc(OC)c(OC)c(OC)c2)cc1[N+](=O)[O-]`: the half-maximal inhibitory concentration (IC50) was over 200 µM in the assay on CCRF-CEM, over 240 µM in the assay on MDA-MB-435 and 43.9 µM in the assay with LoVo [1]. Also, in the assay filed under Bos taurus, the inhibition result is “inactive”.

On to `COc1cc(-c2[nH]c(=O)[nH]c2C(=O)Nc2ccc(C)c(Cl)c2)cc(OC)c1OC`, for which the IC50 was 2.11 µM in the assay with CCRF-CEM, 8.34 µM in the assay with MDA-MB-435 and 5.46 µM in the assay on LoVo [1].

For the compound `COc1cc(-c2[nH]c(=O)[nH]c2C(=O)Nc2ccc(C)cc2)cc(OC)c1OC`, the values for the IC50 in the assay with CCRF-CEM, with MDA-MB-435 and with LoVo [1] were 0.24 µM, 0.63 µM and 4.67 µM, respectively. Besides, the inhibition entry in the assay filed under Bos taurus was “Active”.

With `COc1cc(-c2[nH]c(=O)[nH]c2C(=O)Nc2ccccc2)cc(OC)c1OC`, the IC50 with CCRF-CEM turned out to be 45.9 µM; with MDA-MB-435 it was 40.4 µM; in the assay with LoVo [1] it was 77.6 µM.

With `COc1cc(-c2[nH]c(=O)[nH]c2C(=O)Nc2cc(C)cc(C)c2)cc(OC)c1OC`, the figures for the IC50 in the assay with CCRF-CEM, in the assay on MDA-MB-435 and in the assay on LoVo [1] were 19.4 µM, 33.8 µM and 23.4 µM, respectively.

As for `COc1cc(-c2[nH]c(=O)[nH]c2C(=O)Nc2cccc([N+](=O)[O-])c2)cc(OC)c1OC`, the IC50 is over 200 µM in the assay on CCRF-CEM, 44.2 µM in the assay with MDA-MB-435 and 35 µM with LoVo [1].

In the case of `COc1ccc(NC(=O)c2[nH]c(=O)[nH]c2-c2cc(OC)c(OC)c(OC)c2)cc1`, the IC50 in the assay on CCRF-CEM stood at 2.3 µM; with MDA-MB-435, 17.4 µM; with LoVo [1], 35.6 µM.

Consider `COc1cc(-c2[nH]c(=O)[nH]c2C(=O)Nc2ccc(Cl)cc2)cc(OC)c1OC`, for which the values for the IC50 with CCRF-CEM, in the assay on MDA-MB-435 and in the assay with LoVo [1] were over 200 µM, 152 µM and 110 µM, respectively.

On to `COc1cc(-c2[nH]c(=O)[nH]c2C(=O)Nc2cccc(C)c2)cc(OC)c1OC`, for which the IC50 with CCRF-CEM worked out at 0.18 µM; in the assay with MDA-MB-435, 0.76 µM; in the assay with LoVo [1], 0.62 µM. In addition, the inhibition entry in the assay filed under Bos taurus is “Active”.

With `COc1cc(-c2[nH]c(=O)[nH]c2C(=O)Nc2cccc(Cl)c2)cc(OC)c1OC`, the IC50 in the assay on CCRF-CEM stood at 4.8 µM; with MDA-MB-435 it was 4.77 µM; in the assay on LoVo [1], 3.62 µM.

On to `COc1cc2c(c(OC)c1OC)-c1ccc(OC)c(=O)cc1[C@@H](NC(C)=O)CC2` [COLCHICINE], for which the IC50 in the assay on CCRF-CEM stood at 0.0172 µM; with MDA-MB-435, 0.0073 µM; with LoVo [1] it was 0.101 µM.

In the case of `COc1cc(-c2[nH]c(=O)[nH]c2C(=O)Nc2ccc(C(C)(C)C)cc2)cc(OC)c1OC`, the IC50 in the assay on CCRF-CEM is 38.8 µM; in the assay with MDA-MB-435 it was 32.2 µM; in the assay on LoVo [1], 34 µM.

For the compound `COc1ccc(NC(=O)c2[nH]c(=O)[nH]c2-c2cc(OC)c(OC)c(OC)c2)cc1OC`, the 50% inhibitory concentration (IC50) with CCRF-CEM amounted to 4.19 µM; with MDA-MB-435 it was 4.87 µM; in the assay on LoVo [1] it was 11.9 µM.

`COc1cc(-c2[nH]c(=O)[nH]c2C(=O)Nc2ccc(Cl)c(Cl)c2)cc(OC)c1OC`: the IC50 in the assay with CCRF-CEM came out at 12.1 µM; with MDA-MB-435, 19.2 µM; in the assay with LoVo [1], 4.93 µM.

As a reminder, the IC50 is the point on the concentration scale where inhibition reaches its midpoint. Read a high IC50 as lower potency.
